From PubChem BioAssay
HTRA1 inhibitor: HTRA1 serine protease inhibitors, primary screen, biochemical, fluorescence polarization, HTS | inhibition, % at 5.96 µM | hit rate 0.5% among 340,000 | AID 504803, 2011 | recombinant HTRA1, FP-rhodamine activity-based probe; in the data active = inhibition above about 36%;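 note: 0% = enzyme with DMSO and 100% = wells lacking enzyme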
Tn7 DDE FP: inhibitors of Tn7 peptide binding to fibrin DD(E), primary screen, biochemical, fluorescence polarization, human fibrin, Tn7 probe. Fibrinogen beta chain (Homo sapiens), P02675. FP displacement of FITC-Tn7 peptide from fibrin DD(E); 0% = median of compound wells per plate. inhibition, % at 8.3 µM. hit rate 0.13% among 370,000. AID 720508, 2013;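 active = inhibition above the mean of compounds falling within the control limits plus 3 SD of them, cut at about 14% in these data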;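 note: 0% = plate median of compound wells and 100% = 10 µM Aha-Tn7 peptide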
Target sequence (P02675 whole entry, looked up): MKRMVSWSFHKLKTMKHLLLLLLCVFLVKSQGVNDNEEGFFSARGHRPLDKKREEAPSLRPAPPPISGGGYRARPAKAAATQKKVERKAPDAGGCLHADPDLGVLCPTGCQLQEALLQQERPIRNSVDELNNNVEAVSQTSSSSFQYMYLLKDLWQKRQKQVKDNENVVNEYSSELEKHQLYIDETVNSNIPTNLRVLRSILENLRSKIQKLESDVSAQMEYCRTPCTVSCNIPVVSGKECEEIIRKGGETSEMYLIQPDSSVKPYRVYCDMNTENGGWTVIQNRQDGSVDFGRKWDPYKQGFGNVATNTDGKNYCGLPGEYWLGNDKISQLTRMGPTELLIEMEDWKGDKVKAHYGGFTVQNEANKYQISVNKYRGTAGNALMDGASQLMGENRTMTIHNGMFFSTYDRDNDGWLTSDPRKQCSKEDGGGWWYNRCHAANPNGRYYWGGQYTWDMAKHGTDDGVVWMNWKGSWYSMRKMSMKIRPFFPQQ
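Measure: % inhibition scaled between sample-field median and high-control FP; Test system: human fibrin DD(E); Quantity: 2 µM final DD(E) protein; Doses: one dose, 8.3 µM nominal; Schedule: compound with protein 10 min, then 3 h after probe, room temperature; Detection: fluorescence polarization; Medium: Tris buffer with calcium and detergent, pH 7.8.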
TCR-CD3 inh: inhibitors of human TCR-CD3 interaction, primary screen, biochemical, fluorescence, TAMRA-labeled TCR probe; hit rate 0.37% among 360,000; inhibition, % at 9.4 µM; T-cell receptor (TCR); in the data active = inhibition above about 19%;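 note: recombinant mutant TCR 2C K166C tagged with TAMRA read by polarization; 0% = receptor in buffer alone and 100% = receptor with positive control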
Tn6 DDE FP: inhibitors of Tn6 peptide binding to fibrin DD(E), primary screen, biochemical, fluorescence polarization, human fibrin, Tn6 probe | hit rate 0.21% among 370,000 | inhibition, % at 8.3 µM | Fibrin DD(E) TRITC-Tn6 fluorescence polarization displacement;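 active = inhibition above a per-campaign cutoff: mean of compounds within control limits plus 3 SD, cut at about 15% in these data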;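 note: 0% = median of all compound wells on the plate and 100% = blocking peptide control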
SIAE primary: human SIAE inhibitors, primary screen, biochemical, fluorescence polarization, FP-Rh probe, 1536-well HTS | Sialate O-acetylesterase (Homo sapiens), Q9HAT2 | SIAE FP-Rh probe binding | inhibition, % at 9.66 µM | hit rate 0.69% among 370,000;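 active = inhibition above a cutoff: mean of compounds within the control limits plus 3 SD of those, cut at about 17% in these data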;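 note: 0% = plate median of compound wells and 100% = probe without SIAE protein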
ABHD4 inh: ABHD4 inhibitors, primary screen, biochemical, fluorescence polarization, mouse; purified mABHD4, FP-Rh probe fluorescence polarization; (Lyso)-N-acylphosphatidylethanolamine lipase (Mus musculus), Q8VD66; hit rate 0.54% among 370,000; inhibition, % at 8.92 µM;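 active = inhibition exceeding the mean over every tested compound plus 3 SD, cut at about 30% in these data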;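 note: 0% = plate median of compound wells and 100% = S159A mutant with DMSO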
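Assay system: mouse ABHD4 enzyme, wild type / Also added: fluorescent activity-based probe FP-Rh / Doses: single nominal dose of 8.92 µM, 0.89% DMSO final / Timing: 45 min compound pre-incubation plus 60 min probe step, 25 °C / Signal: FP readout, ex 525 nm / em 598 nm / Control set: S159A mutant/DMSO as 100%, compound-well median as 0%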
mABHD4 conf: ABHD4 inhibitors, retest, confirmation, biochemical, fluorescence polarization, mouse; inhibition, % at 8.92 µM; hit rate 55% among 1,800; AID 720658, 2013; shares compounds with ABHD4 inh; purified mABHD4, FP-Rh probe fluorescence polarization;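 active = mean inhibition across replicates above the hit cutoff set in the primary screen, cut at about 30% in these data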;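 note: 0% = wild-type ABHD4 with DMSO and 100% = catalytically dead S159A mutant with DMSO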
SIAE inh conf: human SIAE inhibitors, retest, confirmation, biochemical, fluorescence polarization, FP-Rh probe, triplicate; AID 1117263, 2014; SIAE FP-Rh activity-based probe; inhibition, % at 9.66 µM; hit rate 13% among 2,300; shares compounds with SIAE primary;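 active = mean inhibition of the replicates above the hit cutoff set in the primary screen, cut at about 17% in these data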;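 note: 0% = SIAE with DMSO and probe and 100% = probe without SIAE; inhibitors lower polarization as more probe stays unbound to SIAE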
Starred values were filed as active, the others as inactive; / = no result given; ! = repeats disagree. Shown are actives, neighbours in structure and some others; about 1.8% of the full set was active somewhere.

SMILES | HTRA1 inhibitor | Tn7 DDE FP | TCR-CD3 inh | Tn6 DDE FP | SIAE primary | ABHD4 inh | mABHD4 conf | SIAE inh conf
O=C(CN1C(=O)/C(=C2/SC(=S)N(CCS(=O)(=O)O)C2=O)c2ccccc21)Nc1cccc(Br)c1 | -23 | 7 | 12 | -7 | 18* | 60* | 70* | 5
CCCC#Cc1ccc(CC[C@H]2O[C@H]3CC[C@H](CO)O[C@H]3C[C@H]2NC(=O)CN2CCOCC2)cc1 | / | -2 | / | 2 | 2 | 4 | / | /
Cn1c(=O)c2cc(NC(=S)NCc3ccccc3F)ccc2n1Cc1ccc(F)cc1 | / | -7 | -4 | 7 | 2 | 0 | / | /
Oc1ccc(Nc2ccc3ccccc3c2)cc1 | / | -1 | 6 | 4 | 20* | 39* | 56* | 15
O=C(OC12CCCN(C1)/C(=C/c1ccc(Cl)cc1)C2)c1cccc(F)c1 (configuration not stated) | / | -5 | / | -2 | -4 | -3 | / | /
CC(=O)Nc1ccc2[nH]c(C)cc(=O)c2c1 | 9 | -10 | -2 | 2 | -2 | 3 | / | /
COc1cc(/C=C2\SC(=S)N(Nc3ccccc3)C2=O)cc(OC)c1OC | -11 | 3 | -1 | -3 | 2 | 33* | 40* | /
C[C@H]1C2CC(OC(=O)Nc3ccc(F)cc3)C(C2)[C@H]2CCCCN21 (some centres not stated) | / | 10 | / | -1 | 4 | -3 | / | /
COc1cc([N+](=O)[O-])ccc1NC(=O)CCCOc1ccccc1 | -9 | 1 | 2 | -3 | -2 | 2 | / | /
O=C(O)c1cccc(N/N=C/C2=C(Cl)c3cc(Cl)ccc3SC2)c1 | -18 | -10 | 3 | -5 | 21* | 30* | 87* | 31*
C=CCNC(=S)NNC(=O)c1cccn(Cc2ccc(Cl)c(Cl)c2)c1=O | 6 | -2 | 15 | 9 | 1 | 15 | / | /
CCCCOc1ccc2c(c1)C(=O)c1cc(O)ccc1-2 | 35 | -4 | 5 | -15 | 9 | 44* | 54* | /
CN(C(=S)NC(=O)C1CC1)c1ccc(O)cc1 | 6 | 2 | 0 | -4 | 3 | 30* | -2 | /
COC(=O)[C@]12C[C@H](CC(=O)N3CCCCC3)C(=O)N(CCc3ccc(OC)c(OC)c3)C1=C[C@H](COCc1ccccc1)O[C@@H]2C | / | 1 | / | -3 | 1 | -1 | / | /
O=C1C(=O)c2ccccc2C(O)=C1CC=C(Cl)Cl | 15 | -5 | 0 | 9 | 1 | 38* | 17 | /
C/C(=N/Nc1ccnc2cc(Cl)ccc12)c1ccc(N)cc1 | 12 | -7 | -1 | -9 | 23* | 30* | 33* | 13
C=CC(=O)NC1CCCCN(C(C)C)C1=O (configuration not stated) | / | 5 | / | 8 | -10 | 0 | / | /
O=C1N=c2ccccc2=C1c1sc(=S)n(NC(=O)c2ccccc2)c1O | 7 | 3 | 3 | -2 | 23* | 33* | 42* | 31*
C/C(=N\N=C1\NC(=O)CC(C(=O)O)S1)c1ccc(F)cc1 (configuration not stated) | 1 | -5 | 2 | 4 | -4 | -3 | / | /
COc1cc2c(oc(=O)c3cc(C)cc(OC)c32)c2c(C3OC(C)C(O)C(C)(O)C3O)ccc(O)c12 (configuration not stated) | 7 | -3 | 5 | -10 | -3 | 38* | 14 | /
CCn1c(=O)n2n(c1=O)[C@]1(C=C(C)C2)CN(Cc2ccc(OC)cc2OC)C(NC(=O)c2ccccc2)=N1 | / | -9 | / | -10 | 2 | -4 | / | /
O=C1C(NC(=O)N2c3ccccc3C=Cc3ccccc32)CCCCN1Cc1cccc(C(F)(F)F)c1 (configuration not stated) | / | -4 | / | -14 | -1 | -14 | / | /
O=C1CC(Nc2ccc(N3CCOCC3)cc2)C(=O)N1CCc1ccccc1 (configuration not stated) | 12 | 2 | -1 | 5 | 17 | 33* | 4 | /
COc1cc(Cl)cc(C(c2c(C(=O)O)[nH]c3ccccc23)c2c(C(=O)O)[nH]c3ccccc23)c1O | 2 | 0 | 12 | -2 | 7 | 43* | 55* | /
CCOc1ccc(NS(=O)(=O)c2ccc(Cl)c(N=Nc3c(O)[nH]c(=S)[nH]c3=O)c2)cc1Br | 15 | -1 | -5 | 0 | 8 | 39* | 52* | /
SMILES | HTRA1 inhibitor | Tn7 DDE FP | TCR-CD3 inh | Tn6 DDE FP | SIAE primary | ABHD4 inh | mABHD4 conf | SIAE inh conf
COc1cc(/C=N/Nc2nc3ccccc3[nH]2)cc(OC)c1O | 12 | -3 | -4 | -7 | 18* | 38* | 26 | 16
COc1ccc2[nH]c3c(NCCC4=CCCCC4)ncnc3c2c1 | 1 | -3 | 0 | -12 | 50* | 39* | 61* | 45*
C=CCNc1nc(Nc2ccc(OC)c(OC)c2)c2sc(-c3ccccc3)cc2n1 | / | 1 | -6 | -6 | 25* | 42* | 51* | 33*
COc1ccccc1NC(=O)OC1CCC12CCCCC2 (configuration not stated) | / | 1 | / | -2 | -4 | -1 | / | /
Cc1ccc(S(=O)(=O)N(C(=O)c2ccco2)c2cc3sc(=O)oc3c3ccccc23)cc1 | 18 | -1 | 1 | -17 | 34* | 50* | 7 | 4
C(=NNc1ccc2ccccc2n1)c1ccccn1 | / | 5 | -5 | -5 | 7 | 44* | 12 | /
CCCCN1C[C@@H](COCc2ccccc2)Oc2cccc(F)c2S1(=O)=O | / | -2 | / | -1 | -4 | -7 | / | /
CC1=C([N+](=O)[O-])C(c2cccc(Br)c2)C2=C(N1)c1ccccc1C2=O (configuration not stated) | 14 | 2 | 6 | -3 | 28* | 30* | 35* | -2
Cc1nn(-c2ccccc2)c(C)c1/C=N/Nc1nc2ccccc2[nH]1 | 19 | -7 | -5 | -6 | 24* | 42* | 56* | 37*
CCOC(=O)[C@]12CCCCC/C=C\1N(Cc1ccc(OC)cc1)C(=O)[C@H]2CC(=O)NCc1ccc(OC)c(OC)c1 | / | 4 | / | 2 | -6 | -4 | / | /
COC(=O)c1ccc(=O)c2nc3/c(=C/O)c(O)cc(=O)c3[nH]c12 | 61* | 2 | 140* | 8 | 47* | 57* | 59* | 28*
CCOc1ccc(S(=O)(=O)N(C(=O)c2ccco2)c2cc3sc(=O)oc3c3ccccc23)cc1 | 11 | 3 | 1 | -22 | 18* | 42* | 1 | -2
C=CS(=O)(=O)N(Cc1nnn(Cc2ccccc2)c1Br)[C@@H](CC(C)C)C(=O)OC | / | 3 | / | -1 | 0 | -1 | / | /
O=C(NCc1cccc(Cl)c1)O[C@H]1CC[C@@]23CCCN2C(=O)CCC[C@H]3C1 | / | 0 | / | -7 | 0 | 2 | / | /
